# Results from different studies.
# Compare with care: the assays were run in different laboratories.
Structure (SMILES),tested on,assay,test system,conditions,measurement,value
Cc1cc(/C=C/C#N)cc(C)c1Nc1ccnc(Nc2ccc(C#N)cc2)n1,Human immunodeficiency virus 1,"viral replication, inhibitor","TZM-bl, IIIB",48 h,EC50,0.89 nM
CC(=O)ON=C1C=CC(=C(C#N)c2ccccc2)C=C1,HDF-1,"cell growth or viability, MTT",,48 h,IC50,24.9 µg/mL
CC(C)(C#Cc1ccc(-c2ccc(Cl)c3c(NS(C)(=O)=O)nn(CC(F)(F)F)c23)c([C@H](CC2CCCC2)NC(=O)Cn2nc(C(F)(F)F)c3c2C(F)(F)[C@@H]2C[C@H]32)n1)S(C)(=O)=O,Human immunodeficiency virus 1,"viral replication, inhibitor",,,EC50,0.073 nM
CCOC(=O)c1c(N(CC)CC)c2c([nH]c1=O)CCC2,Human immunodeficiency virus 1,"viral replication, inhibitor",IIIB,72 h,EC50,79300 nM
[NH2][Pt]([NH2])([Cl])[Cl],HCC4006,"cell growth or viability, MTT",,48 h,IC50,182 µM
CC(C)(C#Cc1ccc(-c2ccc(Cl)c3c(NS(C)(=O)=O)nn(CC(F)(F)F)c23)c([C@H](CC2CC2)NC(=O)Cn2nc(C(F)(F)F)c3c2C(F)(F)[C@@H]2C[C@H]32)n1)S(C)(=O)=O,Human immunodeficiency virus 1,"viral replication, inhibitor",,,EC50,0.9 nM
CCOC(=O)c1c(NCCCN)c2c([nH]c1=O)CCC2,Human immunodeficiency virus 1,"viral replication, inhibitor",IIIB,72 h,EC50,> 100000 nM
CO[C@H]1/C=C/O[C@@]2(C)Oc3c(C)c(O)c4c(O)c(c(/C=N/N5CCN(C)CC5)c(O)c4c3C2=O)NC(=O)/C(C)=C\C=C\[C@H](C)[C@H](O)[C@@H](C)[C@@H](O)[C@@H](C)[C@H](OC(C)=O)[C@@H]1C,Mycobacterium marinum,microbial growth,,,MIC90,10 µM
CC(C)(C#Cc1ccc(-c2ccc(Cl)c3c(NS(C)(=O)=O)nn(CC(F)(F)F)c23)c([C@H](Cc2cc(F)cc(F)c2)NC(=O)Cn2nc(C(F)(F)F)c3c2C(F)(F)[C@@H]2C[C@H]32)n1)S(C)(=O)=O,Human immunodeficiency virus 1,"viral replication, inhibitor",,,EC50,0.19 nM
O=c1[nH]ncc(NN=Cc2cn(-c3ccccc3)nc2-c2cc3ccccc3oc2=O)c1Cl,CCRF-CEM,cell growth or viability,,48 h,CC50,36.2 µM
C=CCCCNc1c2c([nH]c(=O)c1C(=O)OCC)CCC2,Human immunodeficiency virus 1,"viral replication, inhibitor",IIIB,72 h,EC50,45400 nM
Cc1nc(Nc2ncc(C(=O)Nc3c(C)cccc3Cl)s2)cc(N2CC[C@H](O)C2)n1,CCRF-CEM,"cell growth or viability, ATP luminescence",,72 h,IC50,> 10 µM
CCOC(=O)c1c(NCCO)c2c([nH]c1=O)CCC2,Human immunodeficiency virus 1,"viral replication, inhibitor",IIIB,72 h,EC50,> 100000 nM
O=c1[nH]ncc(NN=Cc2cn(-c3ccccc3)nc2-c2ccccc2)c1Cl,CCRF-CEM,cell growth or viability,,48 h,CC50,4.78 µM
